Several values for one entry are separate records, joined by “and”; a condition that tells them apart may be missing. Equal entries are not always repeated.
Tests used:
[1] = Selectivity index (SI) is determined as the ratio of CC50/EC50; assay type: functional
Procedure, shortened: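 Ratio of CC50 to EC50, both taken from MTT read-outs in MT-4 cells: mock-infected cells for CC50 and HIV-1 IIIB-infected cells for EC50. Each value is the mean of at least three experiments.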

MT4 [2] = experiment: Cytotoxicity based on the reduction of the viability of mock-infected MT-4 cells using the MTT method; assay type: functional, Homo sapiens
Procedure, shortened: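 Mock-infected MT-4 cells were exposed to compound. Loss of viability was read by the MTT method, and CC50 was derived. Values are the mean of at least three experiments.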

[3] = molecular target: T1, C-X-C chemokine receptor type 4 (Homo sapiens, UniProt P61073); experiment: (§1) Inhibitory activity based on the inhibition of [Ca2+] mobilization induced by human SDF-1alpha stimulation through CXCR4
T1 sequence (P61073 whole entry): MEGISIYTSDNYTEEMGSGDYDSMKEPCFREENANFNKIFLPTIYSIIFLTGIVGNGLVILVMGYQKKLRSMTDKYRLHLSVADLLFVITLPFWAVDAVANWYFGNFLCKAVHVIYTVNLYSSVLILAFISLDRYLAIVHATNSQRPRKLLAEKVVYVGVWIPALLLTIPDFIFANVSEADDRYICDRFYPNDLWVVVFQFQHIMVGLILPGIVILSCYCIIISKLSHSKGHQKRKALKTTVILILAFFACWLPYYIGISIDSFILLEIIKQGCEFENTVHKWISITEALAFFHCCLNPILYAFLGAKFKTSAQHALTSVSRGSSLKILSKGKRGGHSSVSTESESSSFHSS
Procedure, shortened: (§2)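 CHO cells transfected with CXCR4 were loaded with Fura-2-AM for 1–2 h and then pretreated with analogue. Recombinant human SDF-1α was added 3 min later. [Ca2+]i rise was measured spectrofluorometrically by a modified Fura-2 method, and IC50 was derived from inhibition of mobilization. Values are the mean of two experiments.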

MT4 [4] = experiment: Anti-HIV activity based on the protection against HIV-induced cytopathogenicity in MT-4 cells using MTT method; assay type: functional, cell-based, Homo sapiens
Procedure, shortened: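 MT-4 cells challenged with the X4 strain HIV-1 IIIB. Protection from virus-induced cytopathogenicity was read by the MTT method, and EC50 was derived. Values are the mean of at least three experiments.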

[5] = molecular target: T1, C-X-C chemokine receptor type 4; experiment: as §1; procedure, shortened: as §2; remark: listed apart in the source

Row | Structure (SMILES) | SI [1] | CC50 (MT4 [2]; Homo sapiens, MT4) [nM] | EC50 (MT4 [4]; mt4) | EC50 (MT4 [4]; Homo sapiens, MT4) [nM] | also measured
1 | C[C@H]1/C=C\[C@@H](CCCCN)NC(=O)[C@H](CCCCN)NC(=O)[C@@H](CCCN=C(N)N)NC(=O)[C@H](Cc2ccc(O)cc2)NC(=O)[C@@H](NC(=O)[C@H](Cc2c[nH]c3ccccc23)NC(=O)[C@H](CCCN=C(N)N)NC(=O)[C@@H](N)CCCN=C(N)N)CSSC[C@@H](C(=O)N[C@@H](CCCN=C(N)N)C(N)=O)NC(=O)C(CCCNC(N)=O)NC(=O)[C@@H](CCCN=C(N)N)NC(=O)[C@H](Cc2ccc(O)cc2)NC1=O (some centres undefined) | 15000 and 20000 | – | – | – | –
2 | C[C@H]1/C=C\[C@@H](CCCCN)NC(=O)[C@H](CCCCN)NC(=O)[C@H](CCCN=C(N)N)NC(=O)[C@H](Cc2ccc(O)cc2)NC(=O)[C@@H](NC(=O)[C@H](Cc2c[nH]c3ccccc23)NC(=O)[C@H](CCCN=C(N)N)NC(=O)[C@@H](N)CCCN=C(N)N)CSSC[C@@H](C(=O)N[C@@H](CCCN=C(N)N)C(N)=O)NC(=O)[C@H](CCCNC(N)=O)NC(=O)[C@H](CCCN=C(N)N)NC(=O)[C@H](Cc2ccc(O)cc2)NC1=O [listing 1 of 2 here] | – | 56000 | – | – | CC50 (MT4 [2]): 58000 nM
3 | C[C@H]1/C=C\[C@@H](CCCCN)NC(=O)[C@H](CCCCN)NC(=O)[C@H](CCCN=C(N)N)NC(=O)[C@H](Cc2ccc(O)cc2)NC(=O)[C@@H](NC(=O)[C@H](CSC23C[C@H]4C[C@@H](C2)C[C@@H](C3)C4)NC(=O)[C@H](CCCN=C(N)N)NC(=O)[C@@H](N)CCCN=C(N)N)CSSC[C@@H](C(=O)N[C@@H](CCCN=C(N)N)C(N)=O)NC(=O)[C@H](CCCNC(N)=O)NC(=O)[C@H](CCCN=C(N)N)NC(=O)[C@H](Cc2ccc(O)cc2)NC1=O [listing 1 of 2 here] | – | 49000 | – | – | CC50 (MT4 [2]): 57000 nM
4 | C[C@H]1/C=C\[C@@H](CCCCN)NC(=O)[C@H](CCCCN)NC(=O)[C@H](CCCN=C(N)N)NC(=O)[C@H](Cc2ccc(O)cc2)NC(=O)[C@@H](NC(=O)[C@H](CSC23C[C@H]4C[C@@H](C2)C[C@@H](C3)C4)NC(=O)[C@H](CCCN=C(N)N)NC(=O)[C@@H](N)CCCN=C(N)N)CSSC[C@@H](C(=O)N[C@@H](CCCN=C(N)N)C(N)=O)NC(=O)[C@H](CCCNC(N)=O)NC(=O)[C@H](CCCN=C(N)N)NC(=O)[C@H](Cc2ccc(O)cc2)NC1=O [listing 2 of 2 here] | – | – | 7.1 nM and 17 nM | – | IC50 [3]: 170 nM
5 | C[C@H]1/C=C\[C@@H](CCCCN)NC(=O)[C@H](CCCCN)NC(=O)[C@H](CCCN=C(N)N)NC(=O)[C@H](Cc2ccc(O)cc2)NC(=O)[C@@H](NC(=O)[C@H](CSCc2ccccc2)NC(=O)[C@H](CCCN=C(N)N)NC(=O)[C@@H](N)CCCN=C(N)N)CSSC[C@@H](C(=O)N[C@@H](CCCN=C(N)N)C(N)=O)NC(=O)[C@H](CCCNC(N)=O)NC(=O)[C@H](CCCN=C(N)N)NC(=O)[C@H](Cc2ccc(O)cc2)NC1=O | – | – | 45 nM | 67 | IC50 [3]: 36 nM
6 | C[C@H]1/C=C\[C@@H](CCCCN)NC(=O)[C@H](CCCCN)NC(=O)[C@@H](CCCN=C(N)N)NC(=O)[C@H](Cc2ccc(O)cc2)NC(=O)[C@@H](NC(=O)[C@H](CSCc2ccccc2)NC(=O)[C@H](CCCN=C(N)N)NC(=O)[C@@H](N)CCCN=C(N)N)CSSC[C@@H](C(=O)N[C@@H](CCCN=C(N)N)C(N)=O)NC(=O)C(CCCNC(N)=O)NC(=O)[C@@H](CCCN=C(N)N)NC(=O)[C@H](Cc2ccc(O)cc2)NC1=O (some centres undefined) | 810 and 1300 | – | – | – | –
7 | C[C@H]1/C=C\[C@@H](CCCCN)NC(=O)[C@H](CCCCN)NC(=O)[C@H](CCCN=C(N)N)NC(=O)[C@H](Cc2ccc(O)cc2)NC(=O)[C@@H](NC(=O)[C@H](Cc2c[nH]c3ccccc23)NC(=O)[C@H](CCCN=C(N)N)NC(=O)[C@@H](N)CCCN=C(N)N)CSSC[C@@H](C(=O)N[C@@H](CCCN=C(N)N)C(N)=O)NC(=O)[C@H](CCCNC(N)=O)NC(=O)[C@H](CCCN=C(N)N)NC(=O)[C@H](Cc2ccc(O)cc2)NC1=O [listing 2 of 2 here] | – | – | 2.9 nM | 3.7 | IC50 [5]: 5 nM
8 | C[C@H]1/C=C\[C@@H](CCCCN)NC(=O)[C@H](CCCCN)NC(=O)[C@@H](CCCN=C(N)N)NC(=O)[C@H](Cc2ccc(O)cc2)NC(=O)[C@@H](NC(=O)[C@H](Cc2c[nH]c3ccccc23)NC(=O)[C@H](CCCN=C(N)N)NC(=O)[C@@H](N)CCCN=C(N)N)CSSC[C@@H](C(=O)N[C@@H](CCCN=C(N)N)C(=O)O)NC(=O)C(CCCNC(N)=O)NC(=O)[C@@H](CCCN=C(N)N)NC(=O)[C@H](Cc2ccc(O)cc2)NC1=O (some centres undefined) | > 78000 | – | – | – | –
9 | C[C@H]1/C=C\[C@@H](CCCCN)NC(=O)[C@H](CCCCN)NC(=O)[C@H](CCCN=C(N)N)NC(=O)[C@H](Cc2ccc(O)cc2)NC(=O)[C@@H](NC(=O)[C@H](Cc2c[nH]c3ccccc23)NC(=O)[C@H](CCCN=C(N)N)NC(=O)[C@@H](N)CCCN=C(N)N)CSSC[C@@H](C(=O)N[C@@H](CCCN=C(N)N)C(=O)O)NC(=O)[C@H](CCCNC(N)=O)NC(=O)[C@H](CCCN=C(N)N)NC(=O)[C@H](Cc2ccc(O)cc2)NC1=O | – | 100000 | – | – | –
10 | Nc1ccn([C@H]2CC[C@@H](CO)O2)c(=O)n1 [ZALCITABINE] | 1500 | 48000 | – | 33 | –
